Published values gathered from unrelated publications.
Lines come from different studies, so protocols differ. Converted amounts (≈) assume the structure as drawn.

| Structure (SMILES) | target or system | assay | test system | setting | endpoint | result |
| --- | --- | --- | --- | --- | --- | --- |
| COc1ccnc(COc2ccc(NC(=O)Nc3ccc(F)cc3)cc2)c1OC | L02 | cell growth or viability, MTT | – | 72 h | IC50 | > 100000 nM |
| O=C(Nc1cc(F)c(F)c(F)c1)c1ccc(F)c(S(=O)(=O)NCc2cccc(B(O)O)c2)c1 | Hepatitis B virus | viral replication, inhibitor, qPCR | HePAD38 | 6 days | EC50 | 920 nM |
| COc1ccc(-c2ccc(-c3ccc(C(=N)N)nc3)s2)cc1Cl | SF-268 | cell growth or viability, SRB | – | – | GI50 | 1810 nM |
| CCN(CC)CCNC(=O)c1c(C)[nH]c(/C=C2\C(=O)Nc3ccc(F)cc32)c1C | BaF3 | cell growth or viability, ATP luminescence | – | 72 h | GI50 | 1420 nM |
| Cc1cccc(N(O)N=Nc2ccc(S(=O)(=O)Nc3cc(C)on3)cc2)c1 | – | ABTS scavenging | – | 300 µg/mL | inhibition | 90.2% |
| O=C(N[C@H](CO)[C@H](O)c1ccc([N+](=O)[O-])cc1)C(Cl)Cl | Aliivibrio fischeri | microbial growth | – | – | MIC90 | 3.9 µg/mL (≈ 12.1 µM) |
| COc1c(C)cnc(COc2ccc(NC(=O)Nc3cccc(C(F)(F)F)c3)cc2)c1C | L02 | cell growth or viability, MTT | – | 72 h | IC50 | > 100000 nM |
| Nc1ccc(-c2nc(-c3ccc(Oc4ccccc4)cc3)no2)cc1 | Clostridioides difficile | microbial growth, broth dilution | – | 48 h | MIC | > 50 µg/mL |
| Cc1ccc(N(O)N=Nc2ccc(S(=O)(=O)Nc3cc(C)on3)cc2)cc1 | – | ABTS scavenging | – | 20 µg/mL | inhibition | 17.2% |
| Cl.NCCc1cccc(Oc2ccc(-c3noc(-c4ccc(O)cc4)n3)cc2)c1 | Clostridioides difficile | microbial growth, broth dilution | – | 48 h | MIC | 4 µg/mL |
| O=C1O[C@H]([C@@H](O)CO)C(O)=C1O | – | ABTS scavenging | – | 60 µg/mL | inhibition | 49.9% |
| O=C(O)CCc1cccc(Oc2ccc(-c3noc(-c4ccc(O)cc4)n3)cc2)c1 | Clostridioides difficile | microbial growth, broth dilution | – | 48 h | MIC | 8 µg/mL (≈ 19.9 µM) |
| Cc1ccc(C)n1-c1ccc(-c2nnc(-c3ccc(Br)cc3)[nH]2)cc1 | Saccharomyces cerevisiae | microbial growth, broth dilution | ATCC9763 | – | MIC | 4 µg/mL (≈ 10.2 µM) |
